Assay results taken from ChEMBL document CHEMBL1123123, “Orally absorbable cephalosporin antibiotics. 2. Structure-activity studies of bicyclic glycine derivatives of 7-aminodeacetoxycephalosporanic acid” (1985).
In brackets after ≈: the same amount, converted by molar mass.

What was measured:
Assay type in all cases: functional
Streptococcus pyogenes = assay: The compound was tested for antibacterial activity against Streptococcus pyogenes C203.
[1] = tested on: Staphylococcus epidermidis; assay: The compound was tested for antibacterial activity against Staphylococcus epidermidis EP11.
Haemophilus influenzae [2] = assay: The compound was tested for antibacterial activity against sensitive Haemophilus influenzae C.L.
Staphylococcus aureus [3] = assay: Antibacterial activity against methicillin resistant Staphylococcus aureus S13E.
Outline: (§1)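 Agar dilution susceptibility test following a previously published method; value recorded as MIC. Racemic compounds were separated by preparative HPLC and only the R epimers were tested.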

Haemophilus influenzae [4] = assay: The compound was tested for antibacterial activity against resistant Haemophilus influenzae 76.; outline: as §1
Streptococcus pneumoniae = assay: The compound was tested for antibacterial activity against Streptococcus pneumoniae Park.
Staphylococcus aureus [5] = assay: Antibacterial activity against methicillin resistant Staphylococcus aureus X400.; outline: as §1
Staphylococcus aureus [6] = assay: Antibacterial activity against penicillin G sensitive Staphylococcus aureus X1.1
Streptococcus = assay: The compound was tested for antibacterial activity against Streptococcus group D X66.
Staphylococcus aureus [7] = assay: Antibacterial activity against penicillin G resistant Staphylococcus aureus V41.; outline: as §1
Mus musculus [8] = assay: Dose administered orally in mice infected with Streptococcus pneumoniae; conditions: po
Outline: (§2)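 Mice were used in groups of 10 and inoculated with S. aureus, S. pyogenes or S. pneumoniae. Drug was given orally or subcutaneously at 1 and 5 h after inoculation. The ED50 was determined from the dosed groups.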

Mus musculus [9] = assay: Dose administered orally in mice infected with Streptococcus pyogenes.; conditions: po; outline: as §2
Mus musculus [10] = assay: Dose administered subcutaneously in mice infected with Streptococcus pneumoniae; conditions: sc; outline: as §2
Mus musculus [11] = assay: Dose administered orally in mice infected with Staphylococcus aureus.; conditions: po; outline: as §2
Mus musculus [12] = assay: Dose administered subcutaneously in mice infected with Streptococcus pyogenes; conditions: sc; outline: as §2
Mus musculus [13] = assay: Dose administered subcutaneously in mice infected with Staphylococcus aureus.; conditions: sc; outline: as §2
Staphylococcus aureus [14] = assay: Aantibacterial activity against methicillin resistant Staphylococcus aureus S13E.; outline: as §1

Structure (SMILES)	MIC (Streptococcus pyogenes) [µg/mL]	MIC [1] [µg/mL]	MIC (Haemophilus influenzae [2]) [µg/mL]	MIC (Staphylococcus aureus [3]) [µg/mL]	MIC (Haemophilus influenzae [4]) [µg/mL]	MIC (Streptococcus pneumoniae) [µg/mL]	MIC (Staphylococcus aureus [5]) [µg/mL]	MIC (Staphylococcus aureus [6]) [µg/mL]	MIC (Streptococcus) [µg/mL]	MIC (Staphylococcus aureus [7]) [µg/mL]	ED50 (Mus musculus [8]) [mg/kg]	ED50 (Mus musculus [9]) [mg/kg]	ED50 (Mus musculus [10]) [mg/kg]	ED50 (Mus musculus [11]) [mg/kg]	ED50 (Mus musculus [12]) [mg/kg]	ED50 (Mus musculus [13]) [mg/kg]	MIC (Staphylococcus aureus [14]) [µg/mL]
CC1=C(C(=O)O)N2C(=O)C(NC(=O)C(N)c3cc4sccc4s3)C2SC1 (stereo not drawn)	0.25 (≈ 0.61 µM)	16 (≈ 39.1 µM)	64 (≈ 156 µM)	64 (≈ 156 µM)	2 (≈ 4.88 µM)	1 (≈ 2.44 µM)	> 64	0.5 (≈ 1.22 µM)	> 64	32 (≈ 78.1 µM)							
CC(=O)N1CCc2cc(C(N)C(=O)NC3C(=O)N4C(C(=O)O)=C(C)CSC34)ccc21 (stereo not drawn)	1 (≈ 2.32 µM)	8 (≈ 18.6 µM)	16 (≈ 37.2 µM)	64 (≈ 149 µM)	8 (≈ 18.6 µM)	1 (≈ 2.32 µM)	64 (≈ 149 µM)	2 (≈ 4.65 µM)	64 (≈ 149 µM)	64 (≈ 149 µM)	9.3	2.6	10.6	0.85	0.79	2.11	
CC1=C(C(=O)O)N2C(=O)C(NC(=O)C(N)c3cccc4sccc34)C2SC1 (stereo not drawn)	0.25 (≈ 0.62 µM)	16 (≈ 39.7 µM)	4 (≈ 9.91 µM)	64 (≈ 159 µM)	2 (≈ 4.96 µM)	1 (≈ 2.48 µM)	64 (≈ 159 µM)	2 (≈ 4.96 µM)	64 (≈ 159 µM)	16 (≈ 39.7 µM)							
CC1=C(C(=O)O)N2C(=O)C(NC(=O)C(N)c3cc4ccsc4s3)C2SC1 (stereo not drawn)	0.25 (≈ 0.61 µM)	4 (≈ 9.77 µM)	8 (≈ 19.5 µM)	16 (≈ 39.1 µM)	2 (≈ 4.88 µM)	0.5 (≈ 1.22 µM)	> 64	0.5 (≈ 1.22 µM)	> 64	32 (≈ 78.1 µM)							
CC1=C(C(=O)O)N2C(=O)C(NC(=O)C(N)c3ccc4sccc4c3)C2SC1 (stereo not drawn)	0.125 (≈ 0.31 µM)	2 (≈ 4.96 µM)	8 (≈ 19.8 µM)	64 (≈ 159 µM)	4 (≈ 9.91 µM)	0.5 (≈ 1.24 µM)	64 (≈ 159 µM)	0.5 (≈ 1.24 µM)	64 (≈ 159 µM)	4 (≈ 9.91 µM)							
CC1=C(C(=O)O)N2C(=O)[C@@H](NC(=O)[C@H](N)c3ccccc3)[C@H]2SC1 [CEPHALEXIN ANHYDROUS]	0.5 (≈ 1.44 µM)	32 (≈ 92.1 µM)	8 (≈ 23 µM)		8 (≈ 23 µM)	2 (≈ 5.76 µM)		4 (≈ 11.5 µM)			37	1.77	30.5	0.9	2.9	1.66	
CC1=C(C(=O)O)N2C(=O)C(NC(=O)C(N)c3cccc4c(C)csc34)C2SC1 (stereo not drawn)	1 (≈ 2.4 µM)	8 (≈ 19.2 µM)	8 (≈ 19.2 µM)		1 (≈ 2.4 µM)	2 (≈ 4.79 µM)	64 (≈ 153 µM)	2 (≈ 4.79 µM)	64 (≈ 153 µM)	16 (≈ 38.3 µM)							64 (≈ 153 µM)
